This is a sample that favours compounds with a hit; in the whole collection about 2.3% have one here.
V1R ag counter – V1a receptor agonism, counter-screen for OXTR agonists | P37288 | CHO-V1R cells, Fluo-8 calcium fluorescence, agonist mode; 0% DMSO, 100% 3 nM vasopressin | activation, % at 3 µM | 0.25% of 320,000 active;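 active means activation above the mean activation of all tested compounds plus 3 SD, per screening run, cut at about 20% in these data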;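 further: signal is peak over basal fluorescence ratio across a 100 second FLIPR read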
Target sequence (P37288 whole entry, looked up): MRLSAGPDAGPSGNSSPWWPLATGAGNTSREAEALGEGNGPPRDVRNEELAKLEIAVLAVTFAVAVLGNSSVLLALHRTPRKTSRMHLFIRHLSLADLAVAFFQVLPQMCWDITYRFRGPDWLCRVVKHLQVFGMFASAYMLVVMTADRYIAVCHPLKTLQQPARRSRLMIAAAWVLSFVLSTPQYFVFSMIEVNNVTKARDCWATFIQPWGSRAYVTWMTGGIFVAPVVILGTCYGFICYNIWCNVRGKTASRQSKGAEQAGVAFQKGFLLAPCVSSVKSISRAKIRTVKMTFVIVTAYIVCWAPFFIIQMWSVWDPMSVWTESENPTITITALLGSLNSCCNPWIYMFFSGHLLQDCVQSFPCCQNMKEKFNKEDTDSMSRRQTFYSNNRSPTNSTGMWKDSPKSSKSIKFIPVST
TAAR1 agonist – agonists of human TAAR1 | 0.99% of 360,000 active | activation, % at 3 µM | AID 624467 | CHO RD-HGA16 TAAR1, Fluo-8 calcium fluorescence; vehicle wells 0%, saturating PEA agonist 100% | Q96RJ0;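 active means activation above the mean activation of all test compounds in the run plus 3 SD, cut at about 38% in these data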
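Test system: RD-HGA16 (CHO) cells co-expressing Gα16 and hTAAR1 | Doses: Single dose, 3 µM | Schedule: 17-24 h seeding, 75 min 37 °C dye, 30 min RT | Evaluation: % activation from peak over basal fluorescence ratio, DMSO-to-PEA scaled | Technique: Kinetic Fluo-8 calcium fluorescence | Benchmarks: Low control DMSO, high control PEA (EC100)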
OXTR ag – agonists of human oxytocin receptor; P30559; CHO-OTR cells, Fluo-8 calcium fluorescence; normalized: DMSO 0%, oxytocin 100%; activation, % at 3 µM; 0.32% of 320,000 active;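 active means activation above the mean of all tested compounds plus 3 SD, cutoff set per screening run, cut at about 20% in these data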;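 further: peak over basal fluorescence ratio from a 100 s FLIPR kinetic read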
TAAR1 antag – antagonists of human TAAR1; 1.5% of 360,000 active; inhibition, % at 3 µM; Q96RJ0; CHO RD-HGA16 TAAR1, Fluo-8 calcium fluorescence, antagonist;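 active means inhibition above a per-plate cutoff, the mean inhibition of test compounds on that plate plus 3 SD, cut at about 49% in these data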;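 further: 0% = DMSO plus EC80 beta-PEA response and 100% = DMSO alone without agonist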
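Material: CHO RD-HGA16 cells bearing hTAAR1; compound dosing: one-point dosing, 3 µM nominal final; schedule: dye loading 75 min at 37 °C, then 30 min room temperature; measured by: calcium fluorescence with Fluo-8; control set: vehicle and agonist controls; replication: n of 1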
OXTR potentiator – human OXTR potentiation. CHO-OTR cells, Fluo-8 calcium fluorescence, potentiator mode; 0% = oxytocin EC15, 100% = EC100. activation, % at 3 µM. 0.061% of 320,000 active. AID 2445;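 active means activation above that plate's cutoff, the mean activation of tested compounds plus 3 SD, cut at about 6.6% in these data, passing the limit was not always enough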;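 further: 100% uses oxytocin at 75 nM as the full agonist control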
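Material: CHO-OTR cells, human receptor; compound dosing: single dose, 3.0 µM nominal final compound concentration; schedule: 6 min compound pre-incubation at room temperature, 100 s kinetic read; measured by: kinetic Fluo-8 calcium fluorescence; read-out basis: % activation vs EC15 and EC100 oxytocin; controls: EC15 oxytocin alone as 0%, 75 nM oxytocin as 100%; replicates: singlicate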
* = called active by the depositor; . = not tested or not shown.

SMILES	V1R ag counter	TAAR1 agonist	OXTR ag	TAAR1 antag	OXTR potentiator
Cc1ccc(S(=O)(=O)Cc2ccc(C(=O)N3CCN(Cc4ccccc4)CC3)o2)cc1	-0.5	1.3	-0.4	-7.5	-3.9
CN(C)CCCN(C(=O)/C=C/c1cccs1)c1nc2ccc(F)cc2s1	8.3	13.6	11.9	-10.0	-5.4
CCOC(=O)Cc1cnc(NC(=O)Cn2nnc(-c3ccc(OCC)cc3)n2)s1	18.0	33.7	19.1	4.5	-21.7
COc1cc(/C=C/C(=O)c2ccc3c(c2)OCO3)cc(Cl)c1O	97.5*	56.4*	69.7*	43.4	-15.7
CCOC(=O)CNS(=O)(=O)c1cc(-c2nnc(Nc3ccc4c(c3)OCO4)c3ccccc23)ccc1C	-1.5	9.3	-2.0	59.4*	0.9
O=C1C2C3C=CC(C4CC34)C2C(=O)N1/N=C/c1ccc(-c2ccc(F)cc2[N+](=O)[O-])o1 (centres undefined)	2.2	16.1	3.2	42.2	-12.6
C=CC[C@@H](CC(=O)N(CCO)Cc1ccccc1)C(=O)N[C@@H](COC(=O)[C@@H](CC=C)CC(=O)OC(C)(C)C)Cc1c[nH]c2ccccc12	-0.3	14.2	-1.7	55.3*	-8.0
C=C[C@@H]1c2cccc(C)c2N(S(=O)(=O)c2ccc(C)cc2)[C@H](c2ccc(OC(C)=O)cc2)C1(C#N)C#N	1.3	0.0	0.9	3.7	-3.0
Cc1ccc(C(=O)N2N=C(c3cccc(NS(C)(=O)=O)c3)CC2c2cccs2)cc1 (centres undefined)	4.0	11.5	1.9	51.1*	-9.1
CS(=O)(=O)N(CC(=O)N/N=C/c1cccc2c1OCCO2)c1ccccc1Br	0.1	4.8	2.2	9.4	-27.8
O=C(O)CNC(=O)c1ccccc1Br	0.5	1.0	0.1	13.5	3.5
Cc1ccc2c(c1)N(CC(=O)NC1CCCCC1)C(=O)c1cccnc1O2	-0.2	-0.2	0.2	-18.4	1.5
O=C(Nc1ccccc1)c1cccc(N2C(=O)C3C4C=CC(C5CC45)C3C2=O)c1 (centres undefined)	9.9	8.0	8.2	24.4	-13.8
Cc1cc(C)c(OCC(=O)Nc2cccc(NC(=O)c3ccco3)c2)c(Br)c1	0.5	6.7	-0.2	52.2*	-11.4
O=C(O)C1=CC[C@@H](c2ccc(Cl)cc2)N(S(=O)(=O)c2ccc(Cl)cc2)[C@H]1c1cccc(Cl)c1	-0.8	6.2	-2.0	63.9*	-19.9
Cc1ccc2nc(C)c(CN3CCN(c4ccc([N+](=O)[O-])cc4Cl)CC3)n2c1	4.9	42.6*	3.5	-11.7	-12.6
COC(=O)C1(c2ccccc2)NC(c2cccs2)C2C(=O)N(c3ccccc3)C(=O)C21 (centres undefined)	20.9*	5.0	23.2*	5.8	-19.4
OCc1cccc[n+]1Cc1ccccc1	0.0	0.5	-0.7	-15.1	-0.9
O=C(CN1CCN(c2ccccc2O)CC1)Nc1ccccc1C(=O)NCCc1ccccc1	13.7	17.6	0.1	60.7*	-6.3
COc1cc(-c2nc3ccccn3c2NCc2ccccc2)ccc1SC1CCCCC1	-1.2	.	-1.1	.	-8.2
CCOC(=O)Cc1csc(NC(=S)NC(=O)c2ccc(Cl)cc2)n1	12.3	37.8*	13.7	34.7	-19.1
COc1ccc(/C=N/Nc2nonc2N)cc1	-0.7	2.3	-1.1	10.8	-1.8
CC1(C2CC2)NC(=O)N(CC(=O)N2CCN(c3cccc(C(F)(F)F)c3)CC2)C1=O (centres undefined)	7.3	9.5	7.5	3.4	-10.3
CC(C)=CCC[C@](C)(OC1OC(COC2OCC(O)C(O)C2O)C(O)C(O)C1O)C1CC[C@]2(C)C1C(O)CC1[C@@]3(C)CCC(O[C@@H]4O[C@H](CO)C(O)C(O)C4O[C@@H]4OC(CO)C(O)C(O)C4O)C(C)(C)C3CC[C@]12C (some centres undefined)	1.6	4.8	0.4	12.1	-4.9
O=C(CNC(=O)c1ccccc1Cl)NCCc1cccs1	0.5	39.9*	0.6	-5.0	-5.5
Cc1ccc(Cl)cc1NC(=O)COC(=O)CCN1C(=O)C2CC=CCC2C1=O (centres undefined)	0.5	0.8	2.1	-11.6	-2.0
CC(=O)N1CCN(c2ccccc2NC(=O)c2cc3ccccc3o2)CC1	1.7	10.0	1.6	52.3*	-4.0
O=S(=O)(Nc1ccccc1)c1ccc(Oc2ncc(C(F)(F)F)cc2Cl)cc1	21.8*	37.5*	30.4*	69.2*	-24.7
Cc1cc(C)cc(N(CC(=O)NCCSc2ccccn2)S(=O)(=O)c2ccccc2)c1	-1.9	7.4	-2.1	49.3*	-8.2
CCOc1ccc(NC(=O)CN2C(=O)c3cccc4cccc2c34)cc1	.	-1.2	.	-19.6	.
